The values below come from ChEMBL document CHEMBL1136789, “Synthesis and biological evaluation of new 2-(4,5-dihydro-1H-imidazol-2-yl)-3,4-dihydro-2H-1,4-benzoxazine derivatives” (J Med Chem, 2003).

The nature of assay [1]: In vitro alpha-1 adrenergic receptor binding affinity was determined on calf frontal cortex membrane preparation. The format is tissue-based, Bos taurus. The gist of the method:
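Calf frontal cortex membranes (0.5 mg protein/mL) incubated 40 min at 25 °C with 0.5 nM [3H]prazosin in 50 mM phosphate buffer with 10 mM MgCl2. Competitors at 10^-9 to 10^-4 M. Nonspecific binding set with 10 µM phentolamine. Stopped by rapid vacuum filtration through glass fibre filters, then washed three times with ice-cold buffer. Ki reported.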

Assay [2] in a line: In vitro alpha-2 adrenergic receptor binding affinity was determined on calf frontal cortex membrane preparation. Type of assay: tissue-based, Bos taurus.
The subject of assay [3] is Rattus norvegicus. As to the kind of experiment: Effect at (25 mg/kg, ip) on heart rate in anesthetized spontaneously hypertensive rats. Type of assay: functional. The gist of the method:
(§1)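 Adult male SHR anaesthetised with sodium pentobarbital 50 mg/kg ip, left carotid catheter filled with heparinised saline. BP and HR (HR from pulse pressure) stabilised ≥40 min before a single ip dose, n=6/group. Vehicle 0.5% carboxymethylcellulose in water, 2.5 mL/kg. Recorded over 90 min. Output is the maximal change in MAP (mmHg) and HR (bpm) from pre-dose baseline, also as %. Repeated-measures ANOVA with Dunnett's tests.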

The subject of assay [4] is Rattus norvegicus. As to the kind of experiment: Effect (25 mg/kg ip) on heart rate in anesthetized spontaneously hypertensive rats. The format is functional. In outline: as §1
Assay [5] has as its system Rattus norvegicus. As to the kind of experiment: Effect (25 mg/kg ip) on mean arterial blood pressure in anesthetized spontaneously hypertensive rats. The format is functional. In outline:
as §1

The test system of assay [6] is Rattus norvegicus. Description: Effect after 30 mg/kg, po, on heart rate in conscious spontaneously hypertensive rats. Type of assay: functional. The gist of the method: (§2)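 Studied conscious 24 h after surgery. Dosed by oral gavage after ≥40 min stabilisation, n=6/group. Vehicle 0.5% carboxymethylcellulose, 5 mL/kg. MAP and HR recorded over 24 h. Output is the maximal change from baseline (mmHg, bpm, %). Repeated-measures ANOVA with Dunnett's tests.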

For assay [7], the system named is Rattus norvegicus. Description: Effect after 30 mg/kg, po, on mean arterial blood pressure in conscious spontaneously hypertensive rats. The format is functional. The gist of the method:
as §2

Regarding `CCOCc1ccc2c(c1)N(C)CC(C1=NCCN1)O2` (stereo not given), the Ki – broadly, a dissociation constant, usually derived from enzyme kinetics or from competition with a known ligand – in assay [1] is > 10 µM; in assay [2] it was > 1000 nM.

As to `c1cc2c3c(c1)OC(C1=NCCN1)CN3CCCC2` (stereo not given), the Ki in assay [1] is 4.6 µM; in assay [2], 2150 nM. Moreover, in assay [3], the “Max delta HR” value was -65 beats min-1. Also, the Variation is -22% in assay [4] and 11% in assay [5]. Besides, the “Max delta MAP” value in assay [5] was determined as 21 mmHg.

Take `CN1CC(C2=NCCN2)Oc2c1ccc1ccccc21` (stereo not given): in assay [1], the Ki is > 10 µM. Besides, in assay [3], the “Max delta HR” value is listed as -80 beats min-1. Besides, the Variation in assay [4] is recorded as -24%. In assay [5], the “Max delta MAP” value is -14 mmHg and the Variation is given as -8%.

`COc1ccc2c(c1)N(C)CC(C1=NCCN1)O2` (stereo not given): the Ki in assay [1] is > 10 µM; in assay [2], 287 nM. Moreover, the “Max delta HR” value in assay [3] was -54 beats min-1. In addition, the results for the Variation in assay [4] and in assay [5] were -18% and -8%, respectively. Besides, the “Max delta MAP” value in assay [5] was -14 mmHg.

For `CN1CC(C2=NCCN2)Oc2ccc(CO)cc21` (stereo not given), the Ki in assay [1] is > 10 µM; in assay [2] it was 10.4 nM.

On to `CN1CC(C2=NCCN2)Oc2ccc(C(F)(F)F)cc21` (stereo not given), for which the Ki in assay [1] was > 10 µM; in assay [2] it was 263 nM. The “Max delta HR” value in assay [3] is listed as -134 beats min-1. Besides, the Variation in assay [4] was -43%; in assay [5], -18%. Also, the “Max delta MAP” value in assay [5] was -32 mmHg.

As for `CN1CC(C2=NCCN2)Oc2ccc(F)cc21` (single isomer, unassigned; (-)), the Ki was > 1 µM in assay [1] and 32.9 nM in assay [2]. Besides, the “Max delta HR” value in assay [3] is -143 beats min-1. Besides, the Variation is on record as -45% in assay [4] and -31% in assay [5]. Besides, in assay [5], the “Max delta MAP” value was -55 mmHg.

As for `COc1cc(=O)n2c3c(cccc13)OC(C1=NCCN1)C2` (stereo not given), the Ki in assay [1] is > 10 µM; in assay [2] it was 13000 nM. Moreover, in assay [3], the “Max delta HR” value turned out to be 13 beats min-1. Besides, the Variation is listed as 4% in assay [4] and -5% in assay [5]. Moreover, in assay [5], the “Max delta MAP” value is listed as -9 mmHg.

`c1ccc2c(c1)NCC(C1=NCCN1)O2` (stereo not given): the Ki was > 10 µM in assay [1] and > 10000 nM in assay [2]. Besides, in assay [3], the “Max delta HR” value is recorded as -8 beats min-1. Moreover, the Variation in assay [4] is -3%; in assay [5] it was -9%. In addition, the “Max delta MAP” value in assay [5] is -17 mmHg.

In the case of `c1cc2c3c(c1)OC(C1=NCCN1)CN3CCC2` (stereo not given), the Ki in assay [1] was 0.71 µM; in assay [2], 340 nM. Besides, the “Max delta HR” value in assay [3] is recorded as -77 beats min-1. In addition, the Variation in assay [4] was -24%; in assay [5], -20%. Also, the “Max delta MAP” value in assay [5] is -34 mmHg.

In the case of `CN1CC(C)(C2=NCCN2)Oc2ccccc21` (stereo not given), the Ki is > 1 µM in assay [1] and > 1000 nM in assay [2]. Also, the “Max delta HR” value in assay [3] is reported as -37 beats min-1. The Variation in assay [4] was -11%; in assay [5] it was -9%. Besides, the “Max delta MAP” value in assay [5] is given as -17 mmHg.

`CN1CC(C2=NCCN2)Oc2ccc(Cl)cc21` (stereo not given): the inhibition constant (Ki) is 1.46 µM in assay [1] and 52.5 nM in assay [2]. The entries for the “Max delta HR” value in assay [6] and in assay [3] were -40 beats min-1 and -96 beats min-1, respectively. The Variation is recorded as 11% in assay [6], -24% in assay [7], -32% in assay [4] and -28% in assay [5]. The “Max delta MAP” value was -47 mmHg in assay [7] and -53 mmHg in assay [5].

Turning to `CN1CC(C2=NCCN2)Oc2cc3c(cc21)CCCC3` (stereo not given), the inhibitory constant (Ki) in assay [1] was > 10 µM; in assay [2] it was 98 nM. Moreover, in assay [3], the “Max delta HR” value is recorded as -53 beats min-1. The Variation in assay [4] is -17%; in assay [5], -9%. Moreover, in assay [5], the “Max delta MAP” value is recorded as -15 mmHg.

In the case of `Cc1cccc2c1N(C)CC(C1=NCCN1)O2` (stereo not given), the Ki stood at 4.74 µM in assay [1] and 145 nM in assay [2]. Moreover, the “Max delta HR” value in assay [3] was -52 beats min-1. Moreover, the Variation in assay [4] is -16%; in assay [5] it was 23%. Moreover, the “Max delta MAP” value in assay [5] was found to be 47 mmHg.

For the compound `Cc1cc2c(cc1C)N(C)CC(C1=NCCN1)O2` (stereo not given), the Ki in assay [1] was 5.66 µM; in assay [2] it was 26 nM. In addition, the “Max delta HR” value in assay [3] is on record as -100 beats min-1. In addition, the Variation in assay [4] is listed as -33%; in assay [5] it was -5%. For the same compound, the “Max delta MAP” value in assay [5] is reported as -8 mmHg.

`CN1CC(C2=NCCN2)Oc2cc3ccccc3cc21` (stereo not given): the results for the Ki in assay [1] and in assay [2] were > 10 µM and 402 nM, respectively. In addition, the “Max delta HR” value in assay [3] is on record as -37 beats min-1. Besides, the Variation in assay [4] is recorded as -11%; in assay [5], -9%. Also, in assay [5], the “Max delta MAP” value is given as -17 mmHg.

For the compound `Cc1cccc2c1OC(C1=NCCN1)CN2C` (stereo not given), the values for the Ki in assay [1] and in assay [2] were > 1 µM and 7.3 nM, respectively. The “Max delta HR” value in assay [3] is -79 beats min-1. The Variation is given as -25% in assay [4] and -13% in assay [5]. Moreover, the “Max delta MAP” value in assay [5] was -24 mmHg.

As to `COc1cc(=O)n2c3c(ccc(C)c13)OC(C1=NCCN1)C2` (stereo not given), the Ki in assay [1] was found to be 9.4 µM; in assay [2], 6800 nM. In addition, the “Max delta HR” value in assay [3] was -17 beats min-1. Besides, the Variation in assay [4] is recorded as -6%; in assay [5], 0%. The “Max delta MAP” value in assay [5] is -1 mmHg.

With `COC(=O)c1ccc2c(c1)N(C)CC(C1=NCCN1)O2` (stereo not given), the Ki in assay [1] is > 10 µM; in assay [2] it was 7500 nM.

Regarding `CN1CC(C2=NCCN2)Oc2ccc(F)cc21` (stereo in doubt; (+)4h), the Ki was found to be 2.54 µM in assay [1] and 68.2 nM in assay [2]. Moreover, the “Max delta HR” value in assay [3] is given as -85 beats min-1. For the same compound, the Variation is listed as -25% in assay [4] and -28% in assay [5]. Also, in assay [5], the “Max delta MAP” value is -50 mmHg.

As to `Cc1ccc2c3c1CCCN3CC(C1=NCCN1)O2` (stereo not given), the Ki was > 10 µM in assay [1] and 230 nM in assay [2]. The “Max delta HR” value in assay [3] is -79 beats min-1. Also, the Variation in assay [4] is given as -25%; in assay [5], -9%. In assay [5], the “Max delta MAP” value is on record as -17 mmHg.

`c1cc2c3c(c1)ccn3CC(C1=NCCN1)O2` (stereo not given): the figures for the Ki in assay [1] and in assay [2] were > 1 µM and 360 nM, respectively. Besides, the “Max delta HR” value in assay [3] is on record as -45 beats min-1. Moreover, the Variation in assay [4] and in assay [5] was -14% in each case. For the same compound, in assay [5], the “Max delta MAP” value is recorded as -24 mmHg.

Regarding `CCCC1(C2=NCCN2)CN(C)c2ccccc2O1` (stereo not given), the Ki in assay [1] is > 1 µM; in assay [2] it was > 1000 nM. Besides, the “Max delta HR” value in assay [3] was -56 beats min-1. Moreover, the results for the Variation in assay [4] and in assay [5] were -17% and 11%, respectively. In assay [5], the “Max delta MAP” value came out at 22 mmHg.

With `Cc1ccc2c(c1)OC(C1=NCCN1)CN2C` (stereo not given), the figures for the Ki in assay [1] and in assay [2] were 1 µM and 30 nM, respectively. Further, the “Max delta HR” value in assay [3] is -60 beats min-1. Besides, the figures for the Variation in assay [4] and in assay [5] were -19% and -20%, respectively. For the same compound, the “Max delta MAP” value in assay [5] is on record as -34 mmHg.
